Laboratory results published in article PMC3573876 (The Journal of antibiotics, 2012).

Tests used:
[1] = tested on: activated p65 subunits of NF-κB in the nucleus of HeLa cells; experiment: ELISA based NF-κB p65 inhibitory assay; format: cell-based, human; conditions: for IC50: read-out: NF-κB inhibitory activity IC50 values, p65 binding, HeLa cells, ELISA
[2] = molecular target: EGFR tyrosine kinase (Homo sapiens, UniProt P00533); experiment: EGFR enzymatic assay; format: biochemical; conditions: read-out: EGFR inhibition IC50; luminescence kinase assay
[3] = tested on: epidermal growth factor receptor (EGFR); conditions: cell-free ELISA assay; cited from earlier work
[4] = tested on: vascular endothelial growth factor receptor-1/fms-like tyrosine kinase-1 (VEGFR-1/Flt-1); conditions: cell-free ELISA assay; cited from earlier work
[5] = tested on: human epidermal growth factor receptor-2 (HER2/ErbB-2); conditions: cell-free ELISA assay; cited from earlier work
[6] = Cytotoxicity assay; format: cell-based; conditions: human, NCI-H460 large cell lung carcinoma cells
Outline: (§1)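 Cells were exposed continuously to the test compound for 72 h, then stained with sulforhodamine B. IC50 was the concentration that reduced staining by 50% relative to untreated controls. Positive controls were run alongside. MCF-7 came from a cancer-centre stock, NCI-H460 from ATCC, and SF-268 from the NCI Developmental Therapeutics Program.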

[7] = Cytotoxicity assay; format: cell-based; conditions: human, SF-268 astrocytoma cells
Outline: as §1

[8] = Cytotoxicity assay; format: cell-based; conditions: human, MCF-7 breast carcinoma cells
Outline: as §1

[9] = Cytotoxicity assay; format: cell-based; conditions: human
[10] = Cytotoxicity assay; format: cell-based; conditions: human; remark: listed apart in the source
[11] = tested on: A549 (adenocarcinoma); conditions: A549 human cell line; cited from earlier work
[12] = tested on: HepG2 (hepatocellular carcinoma); conditions: HepG2 human cell line; cited from earlier work

Chain of EGFR tyrosine kinase (P00533 25-1210): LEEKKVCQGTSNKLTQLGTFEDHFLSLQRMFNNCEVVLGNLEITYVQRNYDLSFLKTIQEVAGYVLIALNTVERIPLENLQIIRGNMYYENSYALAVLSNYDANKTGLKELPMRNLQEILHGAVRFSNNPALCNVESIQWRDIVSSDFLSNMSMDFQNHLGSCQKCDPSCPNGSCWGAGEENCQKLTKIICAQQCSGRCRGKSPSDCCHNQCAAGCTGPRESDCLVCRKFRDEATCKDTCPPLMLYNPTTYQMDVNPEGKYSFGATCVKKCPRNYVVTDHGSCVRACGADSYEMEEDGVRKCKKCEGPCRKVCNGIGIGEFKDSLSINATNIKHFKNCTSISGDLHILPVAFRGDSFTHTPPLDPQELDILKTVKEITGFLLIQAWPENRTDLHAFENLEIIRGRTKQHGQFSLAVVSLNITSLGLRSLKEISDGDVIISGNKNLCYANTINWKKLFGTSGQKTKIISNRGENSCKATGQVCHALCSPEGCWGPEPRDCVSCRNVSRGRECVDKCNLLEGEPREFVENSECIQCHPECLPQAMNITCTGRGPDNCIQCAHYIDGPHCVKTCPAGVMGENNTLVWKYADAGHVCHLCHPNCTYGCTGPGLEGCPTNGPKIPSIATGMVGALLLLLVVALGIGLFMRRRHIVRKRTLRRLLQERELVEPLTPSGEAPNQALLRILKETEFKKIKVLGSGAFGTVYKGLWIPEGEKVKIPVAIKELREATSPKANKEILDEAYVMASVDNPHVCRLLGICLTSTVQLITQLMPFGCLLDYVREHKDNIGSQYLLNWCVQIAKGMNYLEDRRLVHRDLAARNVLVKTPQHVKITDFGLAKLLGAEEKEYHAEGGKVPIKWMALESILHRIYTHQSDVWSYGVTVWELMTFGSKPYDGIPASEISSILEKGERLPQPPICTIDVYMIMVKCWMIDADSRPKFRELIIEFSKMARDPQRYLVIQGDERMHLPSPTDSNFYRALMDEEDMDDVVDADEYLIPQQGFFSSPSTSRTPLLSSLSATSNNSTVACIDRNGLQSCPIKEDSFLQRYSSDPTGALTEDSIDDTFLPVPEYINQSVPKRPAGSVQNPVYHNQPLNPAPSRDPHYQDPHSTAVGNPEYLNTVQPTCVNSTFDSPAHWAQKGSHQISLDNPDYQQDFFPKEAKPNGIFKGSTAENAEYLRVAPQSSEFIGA

CN1C(=O)[C@]23SS[C@@]1(C)C(=O)N2[C@H]1Nc2ccccc2[C@@]1([C@@]12c4ccccc4N[C@@H]1N1C(=O)[C@@]4(C)SS[C@]1(C(=O)N4C)[C@H]2O)[C@@H]3O [Verticillin A (3), verticillin A]
NF-κB assay activity (in words) [1]: sub-micromolar range
IC50 [1]: 100 nM
IC50 [2]: > 10000 nM

CN1C(=O)[C@@]23C[C@]4([C@]56C[C@@]78SS[C@@](C)(C(=O)N7[C@H]5Nc5ccccc56)N(C)C8=O)c5ccccc5N[C@@H]4N2C(=O)[C@]1(C)SS3 [11,11′-Dideoxyverticillin]
Tyrosine kinase inhibitory activity, EGFR [3]: nM range
Tyrosine kinase inhibitory activity, VEGFR-1/Flt-1 [4]: nM range
Tyrosine kinase inhibitory activity, HER2/ErbB-2 [5]: µM range

CC[C@@]1(O)C(=O)OCc2c1cc1n(c2=O)Cc2cc3ccccc3nc2-1 [Camptothecin]
IC50 at 72 h [6]: 10 nM
IC50 at 72 h [7]: 10 nM
IC50 at 72 h [8]: 130 nM

CC[C@@]12SS[C@]3(C(=O)N1C)[C@@H](O)[C@]1(C45c6ccccc6N[C@@H]4N4C(=O)[C@@]6(CC)SS[C@@]4(C(=O)N6C)[C@H]5O)c4ccccc4N[C@@H]1N3C2=O (some centres unmarked) [Verticillin H (1), verticillin H]
IC50 [1]: > 10000 nM
IC50 [2]: > 10000 nM

Sch 52901 [Sch 52900 (5)]
IC50 [1]: > 10000 nM

COC(=O)[C@H]1[C@@H](O)[C@@]2(O)c3c(OC)cc(O[C@@H]4O[C@@H]([C@H](O)CO)CO[C@H]4OC)cc3O[C@@]2(c2ccc(OC)cc2)[C@@H]1c1ccccc1 [Silvestrol]
IC50 [9]: 10 nM
IC50 [10]: 10 nM

CC(O)[C@@]12SS[C@]3(C(=O)N1C)[C@@H](O)[C@]1([C@@]45c6ccccc6N[C@@H]4N4C(=O)[C@]6(C)SS[C@]4(C(=O)N6C)[C@H]5O)c4ccccc4N[C@@H]1N3C2=O (some centres unmarked) [Sch 52901 (2), Sch 52900]
NF-κB assay activity (in words) [1]: sub-micromolar range
IC50 [1]: 500 nM

CC[C@@]12SS[C@]3(C(=O)N1C)[C@@H](O)C1(C45c6ccccc6N[C@@H]4N4C(=O)[C@]6([C@@H](C)O)SS[C@]4(C(=O)N6C)[C@H]5O)c4ccccc4N[C@@H]1N3C2=O (some centres unmarked) [Gliocladicillin C (4), gliocladicillin C]
IC50 [1]: > 10000 nM
IC50 [2]: > 10000 nM
Cytotoxic activity on A549 [11]: high cytotoxic activity
Cytotoxic activity on HepG2 [12]: high cytotoxic activity
